# Measurements: publication PMC8123931 (Nature chemical biology, 2020)
# Read-outs that look alike come from different tables or passages of the source.
# Key:
# [1] = test system: PC9 EGFR ex19del/T790M/C797S cells; test: Western analysis of EGFR activation and downstream signalling; type: cell-based; conditions: for EGFR activation and signalling through ERK and AKT: 20 µM; for EGFR activation and signalling through ERK and AKT / EGFR phosphorylation/activation / phosphorylation of downstream signalling partners: 2 hours treatment; for EGFR phosphorylation/activation: compared with PC9 ex19del cells; for phosphorylation of downstream signalling partners: triple mutant cells; for potency towards mutant EGFR relative to EMI1: 10 µM dose
# AXL = target: T1, AXL (Homo sapiens, UniProt P30530); test: MaMTH-DS assay, AXL bait with Shc1 prey; type: cell-based; conditions: dose response
# T1 sequence (P30530 26-894): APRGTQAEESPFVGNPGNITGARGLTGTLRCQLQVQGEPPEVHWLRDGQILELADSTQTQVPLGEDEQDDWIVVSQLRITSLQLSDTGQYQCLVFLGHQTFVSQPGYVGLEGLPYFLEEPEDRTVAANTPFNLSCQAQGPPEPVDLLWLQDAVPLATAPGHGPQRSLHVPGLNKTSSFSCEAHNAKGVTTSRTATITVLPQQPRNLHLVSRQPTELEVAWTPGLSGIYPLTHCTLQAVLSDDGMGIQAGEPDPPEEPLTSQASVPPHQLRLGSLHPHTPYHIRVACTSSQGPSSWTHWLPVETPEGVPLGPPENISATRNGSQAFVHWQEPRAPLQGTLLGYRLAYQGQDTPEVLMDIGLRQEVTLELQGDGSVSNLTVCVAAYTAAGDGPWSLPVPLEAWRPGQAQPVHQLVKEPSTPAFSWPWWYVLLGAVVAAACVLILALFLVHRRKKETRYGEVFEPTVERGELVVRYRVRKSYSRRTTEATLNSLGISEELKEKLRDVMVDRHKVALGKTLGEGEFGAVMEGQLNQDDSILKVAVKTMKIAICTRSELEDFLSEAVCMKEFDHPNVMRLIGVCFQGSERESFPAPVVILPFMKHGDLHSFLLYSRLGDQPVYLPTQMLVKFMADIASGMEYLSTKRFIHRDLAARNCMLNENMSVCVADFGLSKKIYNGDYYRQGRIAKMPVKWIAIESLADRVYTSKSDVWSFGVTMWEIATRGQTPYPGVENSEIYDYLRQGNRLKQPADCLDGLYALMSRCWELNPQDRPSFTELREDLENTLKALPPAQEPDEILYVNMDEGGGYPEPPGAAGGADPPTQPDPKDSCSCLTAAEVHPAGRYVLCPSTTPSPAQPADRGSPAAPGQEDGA
# MaMTH stable bait cells = test: Reporter cell viability; type: cell-based
# In short: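 MaMTH stable bait cells seeded at 10,000 cells/well in 96-well plates. Next day treated across a dose range of test compound, with 0.5 μg/mL tetracycline to induce bait expression. Viability measured by CellTiter-Glo luminescence after 72 h of drug exposure.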
# [2] = test system: RTK bait (MET, FGFR4, AXL, ALK, EGFR); conditions: for bait expression: EGFR WT and mutant baits
# EGFR L858R/T790M/C797S [3] = target: T2, EGFR L858R/T790M/C797S (Homo sapiens, UniProt P00533, C797S/L858R/T790M); test: MaMTH-DS assay and screen, EGFR L858R/T790M/C797S bait with Shc1 prey; type: cell-based
# wild-type EGFR = wild-type EGFR (Homo sapiens, UniProt P00533); test: In vitro kinase assay, recombinant kinase domain; type: biochemical; conditions: 100 µM ATP
# EGFR L858R = EGFR L858R (Homo sapiens, UniProt P00533, L858R); test: In vitro kinase assay, recombinant EGFR single mutant; type: biochemical; conditions: compared with triple mutants
# EGFR ex19del = test: as above; type: biochemical; conditions: compared with triple mutants
# EGFR ex19del/T790M = EGFR ex19del/T790M (Homo sapiens, UniProt P00533, DEL746-750/T790M); test: In vitro kinase assay, recombinant EGFR double mutant; type: biochemical
# EGFR L858R/T790M = EGFR L858R/T790M (Homo sapiens, UniProt P00533, L858R/T790M); test: as above; type: biochemical
# [4] = test system: PC9 EGFR ex19del/T790M/C797S cells; test: Caspase 3 and 7 assay; type: cell-based; conditions: 72 hours of drug treatment
# A549 EGFR WT cells = test: Caspase 3 and 7 assay; type: cell-based; conditions: 72 hours of drug treatment
# In short: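 A549 cells were plated in 384-well plates at 5,000 cells per well and exposed to test compound for 72 h. Caspase 3 and 7 activity was then read by luminescence using the Caspase-Glo 3/7 reagent.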
# [5] = test system: PC9 EGFR ex19del/T790M/C797S organoids; test: Organoid viability assay; type: cell-based
# [6] = test system: HEK293 EGFR L858R/T790M/C797S cells; test: EGFR localization and endosomal trafficking; type: cell-based
# HEK293 EGFR WT cells = test: EGFR localization and endosomal trafficking; type: cell-based; conditions: 1 µM compound, 30 minutes EGF
# [7] = test system: HEK293 EGFR L858R/T790M/C797S cells; test: Cell surface biotinylation assay; type: cell-based; conditions: 5 µM compound, 2 hours
# EGFR L858R/T790M/C797S [8] = target: T2, EGFR L858R/T790M/C797S; test: In vitro kinase assay, recombinant kinase domain; type: biochemical; conditions: 100 µM ATP
# EGFR ex19del/T790M/C797S = EGFR ex19del/T790M/C797S (Homo sapiens, UniProt P00533, C797S/DEL746-750/T790M); test: In vitro kinase assay, recombinant kinase domain; type: biochemical; conditions: 100 µM ATP
# [9] = test system: PC9 EGFR ex19del/T790M/C797S cells; test: Microtubule imaging; type: cell-based
# ALK = ALK (Homo sapiens, UniProt Q9UM73); conditions: dose response
# Chain of ALK (Q9UM73 19-1620): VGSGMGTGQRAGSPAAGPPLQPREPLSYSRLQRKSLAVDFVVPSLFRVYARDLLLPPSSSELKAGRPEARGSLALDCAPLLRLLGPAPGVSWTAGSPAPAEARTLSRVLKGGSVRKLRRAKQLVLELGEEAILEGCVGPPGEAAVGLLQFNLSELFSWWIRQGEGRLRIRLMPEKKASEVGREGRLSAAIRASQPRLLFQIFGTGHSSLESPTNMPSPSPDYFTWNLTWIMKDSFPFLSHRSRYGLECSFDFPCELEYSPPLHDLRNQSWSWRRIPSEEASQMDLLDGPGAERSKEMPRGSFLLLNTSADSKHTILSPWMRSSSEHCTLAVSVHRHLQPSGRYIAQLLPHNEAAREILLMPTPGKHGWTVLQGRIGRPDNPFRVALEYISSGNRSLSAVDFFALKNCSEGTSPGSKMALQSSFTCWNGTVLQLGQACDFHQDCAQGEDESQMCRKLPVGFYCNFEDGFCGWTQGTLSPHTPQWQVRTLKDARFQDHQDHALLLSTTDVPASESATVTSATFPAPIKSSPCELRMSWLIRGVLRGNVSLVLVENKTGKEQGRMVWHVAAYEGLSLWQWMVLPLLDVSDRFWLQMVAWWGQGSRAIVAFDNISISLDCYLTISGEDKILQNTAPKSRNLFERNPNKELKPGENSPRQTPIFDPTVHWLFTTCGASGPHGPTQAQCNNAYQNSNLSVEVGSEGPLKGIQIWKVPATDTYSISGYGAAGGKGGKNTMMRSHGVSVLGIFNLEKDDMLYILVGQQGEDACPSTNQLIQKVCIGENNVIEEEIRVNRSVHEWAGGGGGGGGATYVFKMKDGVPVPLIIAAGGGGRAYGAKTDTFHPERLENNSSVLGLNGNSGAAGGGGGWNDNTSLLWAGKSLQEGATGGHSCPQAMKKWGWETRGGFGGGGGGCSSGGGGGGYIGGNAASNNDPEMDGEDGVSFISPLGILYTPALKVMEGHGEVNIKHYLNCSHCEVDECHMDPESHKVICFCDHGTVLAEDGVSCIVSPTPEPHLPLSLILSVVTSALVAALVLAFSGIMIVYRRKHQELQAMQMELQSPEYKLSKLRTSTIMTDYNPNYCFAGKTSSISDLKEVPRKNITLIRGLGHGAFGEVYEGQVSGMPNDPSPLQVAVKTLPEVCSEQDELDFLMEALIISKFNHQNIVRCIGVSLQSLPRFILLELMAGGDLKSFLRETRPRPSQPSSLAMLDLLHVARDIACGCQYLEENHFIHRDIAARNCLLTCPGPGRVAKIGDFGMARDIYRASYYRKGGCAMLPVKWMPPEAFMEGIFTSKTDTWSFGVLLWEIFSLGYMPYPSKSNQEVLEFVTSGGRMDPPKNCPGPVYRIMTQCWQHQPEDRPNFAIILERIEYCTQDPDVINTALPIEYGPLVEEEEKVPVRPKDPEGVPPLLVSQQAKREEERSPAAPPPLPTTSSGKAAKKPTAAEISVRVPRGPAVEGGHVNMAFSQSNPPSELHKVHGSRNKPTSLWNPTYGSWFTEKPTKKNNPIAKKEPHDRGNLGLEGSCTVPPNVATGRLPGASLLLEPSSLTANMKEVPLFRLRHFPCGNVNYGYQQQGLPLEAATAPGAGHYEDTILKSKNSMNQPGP
compound,measurement,setting,value
COc1cc(OC)c(/C=C/S(=O)(=O)Cc2ccc(OC)c(NCC(=O)O)c2)c(OC)c1 [Rigosertib],EGFR activation and signalling through ERK and AKT,[1],not evident
COc1cc2c(Oc3ccc(NC(=O)C4(C(=O)Nc5ccc(F)cc5)CC4)cc3F)ccnc2cc1OCCCN1CCOCC1 [foretinib],AXL activity (interaction with Shc1),AXL,"strongly reduced, in a dose-dependent manner"
same,reporter cell viability,MaMTH stable bait cells; AXL bait cells,cell viability was unaffected
same,bait expression level,[2]; AXL bait,not altered by compound
CC1(COc2ccc3c(c2)ncn3-c2ccc3cccc(N4CCC(N)CC4)c3n2)COC1 [crenolanib],interaction of Shc1 with EGFR L858R/T790M/C797S (in words),EGFR L858R/T790M/C797S [3],none were found to target the EGFR C797S triple mutant
CO[C@@H]1[C@H](N(C)C(=O)c2ccccc2)C[C@H]2O[C@]1(C)n1c3ccccc3c3c4c(c5c6ccccc6n2c5c31)C(=O)NC4 [midostaurin],interaction of Shc1 with EGFR L858R/T790M/C797S (in words),EGFR L858R/T790M/C797S [3],"robust, dose-dependent inhibition"
same,activity towards triple mutants compared with WT EGFR,wild-type EGFR,significantly more potent activity towards the mutants than WT EGFR
same,activity against single mutant,EGFR L858R,less effective
same,activity against single mutant,EGFR ex19del,less effective
same,activity against double mutant,EGFR ex19del/T790M,moderate to strong activity
same,activity against double mutant,EGFR L858R/T790M,moderate to strong activity
same,caspase 3/7 activity,[4],induced caspase 3 and 7 activity
same,caspase 3/7 activity,A549 EGFR WT cells,not in A549 epithelial cells carrying EGFR WT
same,EGFR phosphorylation/activation,[1],reduced EGFR phosphorylation/activation in PC9 ex19del/T790M/C797S triple mutant cells more strongly
same,phosphorylation of downstream signalling partners,[1],more potently reducing pAKT and pERK levels
same,organoid viability / growth,[5],potently affected the growth of PC9 triple mutant organoids
same,EGF accumulation in EEA1-positive early endosomes,"[6]; 1 µM compound, 30 minutes EGF",significantly reduced EGF accumulation in EEA1-positive early endosomes
same,overall amount of EGFR pY1068 localized to EEA1-positive endosomes,"[6]; 1 µM compound, 30 minutes EGF",significantly reduced the overall amount of EGFR pY1068 localized to EEA1-positive endosomes
same,average amount of activated EGFR per endosome,[6]; 30 min EGF,reduced the amount of activated EGFR per endosome
same,number of early endosomes carrying activated EGFR,[6]; 30 min EGF,had no effect on total endosome number
same,EGF accumulation in EEA1-positive early endosomes,HEK293 EGFR WT cells,A similar effect was observed for EGFR WT cells but to a lesser degree
same,overall amount of EGFR pY1068 localized to EEA1-positive endosomes,HEK293 EGFR WT cells,not in EGFR WT
same,surface levels of EGFR,[7],not observed
C#Cc1cccc(Nc2ncnc3cc(OCCOC)c(OCCOC)cc23)c1 [erlotinib],AXL activity (interaction with Shc1),AXL,not erlotinib control
same,reporter cell viability,MaMTH stable bait cells; EGFR WT and mutant bait cells,not due to a reduction in reporter cell viability
same,bait expression,[2],no effect of TKIs on bait expression
CCc1nc(C(N)=O)c(Nc2ccc(N3CCC(N4CCN(C)CC4)CC3)c(OC)c2)nc1NC1CCOCC1 [gilteritinib],interaction of Shc1 with EGFR L858R/T790M/C797S (in words),EGFR L858R/T790M/C797S [3],potent and highly specific inhibitor of the EGFR triple mutant
same,activity towards triple mutants compared with WT EGFR,wild-type EGFR,significantly more potent activity towards the mutants than WT EGFR
same,"IC50 values, inhibition of kinase domain (in words)",EGFR L858R/T790M/C797S [8],low nanomolar range
same,"IC50 values, inhibition of kinase domain (in words)",EGFR ex19del/T790M/C797S,low nanomolar range
same,activity against single mutant,EGFR L858R,less effective
same,activity against single mutant,EGFR ex19del,less effective
same,activity against double mutant,EGFR ex19del/T790M,moderate to strong activity
same,activity against double mutant,EGFR L858R/T790M,moderate to strong activity
same,caspase 3/7 activity,[4],induced caspase 3 and 7 activity
same,caspase 3/7 activity,A549 EGFR WT cells,not in A549 epithelial cells carrying EGFR WT
same,EGFR phosphorylation/activation,[1],reduced EGFR phosphorylation/activation in PC9 ex19del/T790M/C797S triple mutant cells more strongly
same,phosphorylation of downstream signalling partners,[1],more potently reducing pAKT levels
same,organoid viability / growth,[5],potently affected the growth of PC9 triple mutant organoids
C=CC(=O)Nc1cc(Nc2nccc(-c3cn(C)c4ccccc34)n2)c(OC)cc1N(C)CCN(C)C [osimertinib],reporter cell viability,MaMTH stable bait cells; EGFR WT and mutant bait cells,not due to a reduction in reporter cell viability
same,organoid viability / growth,[5],has no effect
same,EGF accumulation in EEA1-positive early endosomes,"[6]; 1 µM compound, 30 minutes EGF",had no effect
same,surface levels of EGFR,[7],not observed
same,bait expression,[2],no effect of TKIs on bait expression
COC(=O)Nc1nc2ccc(C(=O)c3cccs3)cc2[nH]1 [Nocodazole],EGFR activation and signalling through ERK and AKT,[1],not evident
CCN(CC)c1cc2oc(=O)c(-c3nc4ccccc4o3)cc2cc1C [EMI56],potency towards mutant EGFR relative to EMI1,[1],greater potency towards mutant EGFR than EMI1
same,interphase microtubules and spindle formation,[9],"did not affect interphase microtubules, nor have an effect on spindle formation"
C=CC(=O)Nc1cccc(C)c1Nc1ncc2cc(-c3c(Cl)c(OC)cc(OC)c3Cl)ccc2n1 [BLU9931],reporter cell viability,MaMTH stable bait cells; FGFR4 bait cells,no effect on reporter cell viability
CC(=O)O[C@@]12CO[C@@H]1C[C@H](O)[C@@]1(C)C(=O)[C@H](O)C3=C(C)[C@@H](OC(=O)[C@H](O)[C@@H](NC(=O)OC(C)(C)C)c4ccccc4)C[C@@](O)([C@@H](OC(=O)c4ccccc4)[C@H]21)C3(C)C [Docetaxel],EGFR activation and signalling through ERK and AKT,[1],not evident
COc1cc2c(c(OC)c1OC)-c1ccc(OC)c(=O)cc1[C@@H](NC(C)=O)CC2 [Colchicine],EGFR activation and signalling through ERK and AKT,[1],not evident
CC(C)(C)c1cc(NC(=O)Nc2ccc(-c3cn4c(n3)sc3cc(OCCN5CCOCC5)ccc34)cc2)no1 [quizartinib],interaction of Shc1 with EGFR L858R/T790M/C797S (in words),EGFR L858R/T790M/C797S [3],none were found to target the EGFR C797S triple mutant
COc1cc(N2CCC(N3CCN(C)CC3)CC2)ccc1Nc1ncc(Cl)c(Nc2ccccc2P(C)(C)=O)n1 [brigatinib],reporter cell viability,MaMTH stable bait cells; ALK bait cells,cell viability was unaffected
same,ALK activity (interaction with Shc1),ALK,"strongly reduced, in a dose-dependent manner"
same,bait expression level,[2]; ALK bait,not altered by compound
CCN(CC)c1ccc2cc(-c3nc4cc(C)ccc4o3)c(=O)oc2c1 [EMI48],potency towards mutant EGFR relative to EMI1,[1],greater potency towards mutant EGFR than EMI1
same,interphase microtubules and spindle formation,[9],"did not affect interphase microtubules, nor have an effect on spindle formation"
C[C@@H](Oc1cc(-c2cnn(C3CCNCC3)c2)cnc1N)c1c(Cl)ccc(F)c1Cl [crizotinib],reporter cell viability,MaMTH stable bait cells; MET bait cells,not due to a loss in cell viability
